Source: ChEMBL document CHEMBL1137737, “Synthesis, antimicrobial and cytotoxic activities of 1,3,4-oxadiazoles, 1,3,4-thiadiazoles and 1,2,4-triazoles” (Eur J Med Chem, 2009)
Converted amounts (≈) assume the structure as drawn. Blank lines part the entries; values can stand above or below the compound they belong to.

Assays:
Format in all cases: functional
Fusarium solani [1] = experiment: Antifungal activity against Fusarium solani NCIM 1330 at 100 ug/disk after 48 hrs by agar disc-diffusion method; settings: NCIM 1330, 48 h, read-out: DIZ
Outline: (§1)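 Sterile 6 mm filter-paper discs are soaked in compound solution in DMSO and placed on nutrient agar plates already inoculated with each organism. Plates are incubated at 37 °C. The diameter of the growth-inhibition zone is read after 24 h for bacteria and after 48 h for fungi.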

Proteus vulgaris [2] = experiment: Antibacterial activity against Proteus vulgaris NCIM 2027 at 200 ug/disk after 24 hrs by agar disc-diffusion method; settings: NCIM 2027, 24 h, read-out: DIZ; outline: as §1
Fusarium solani [3] = experiment: Antifungal activity against Fusarium solani NCIM 1330 at 200 ug/disk after 48 hrs by agar disc-diffusion method; settings: NCIM 1330, 48 h, read-out: DIZ; outline: as §1
Proteus vulgaris [4] = experiment: Antibacterial activity against Proteus vulgaris NCIM 2027 at 100 ug/disk after 24 hrs by agar disc-diffusion method; settings: NCIM 2027, 24 h, read-out: DIZ; outline: as §1
Curvularia lunata [5] = experiment: Antifungal activity against Curvularia lunata NCIM 716 at 200 ug/disk after 48 hrs by agar disc-diffusion method; settings: NCIM 716, 48 h, read-out: DIZ; outline: as §1
Aspergillus niger [6] = experiment: Antifungal activity against Aspergillus niger NCIM 596 at 200 ug/disk after 48 hrs by agar disc-diffusion method; settings: NCIM 596, 48 h, read-out: DIZ; outline: as §1
Staphylococcus aureus [7] = experiment: Antibacterial activity against Staphylococcus aureus NCIM 5021 at 200 ug/disk after 24 hrs by agar disc-diffusion method; settings: NCIM 5021, 24 h, read-out: DIZ; outline: as §1
Aspergillus niger [8] = experiment: Antifungal activity against Aspergillus niger NCIM 596 at 100 ug/disk after 48 hrs by agar disc-diffusion method; settings: NCIM 596, 48 h, read-out: DIZ; outline: as §1
Klebsiella pneumoniae [9] = experiment: Antibacterial activity against Klebsiella pneumoniae NCIM 2957 at 100 ug/disk after 24 hrs by agar disc-diffusion method; settings: NCIM 2957, 24 h, read-out: DIZ; outline: as §1
Staphylococcus aureus [10] = experiment: Antibacterial activity against Staphylococcus aureus NCIM 5021 at 100 ug/disk after 24 hrs by agar disc-diffusion method; settings: NCIM 5021, 24 h, read-out: DIZ; outline: as §1
Curvularia lunata [11] = experiment: Antifungal activity against Curvularia lunata NCIM 716 at 100 ug/disk after 48 hrs by agar disc-diffusion method; settings: NCIM 716, 48 h, read-out: DIZ; outline: as §1
Bacillus subtilis [12] = experiment: Antibacterial activity against Bacillus subtilis NCIM 2063 at 200 ug/disk after 24 hrs by agar disc-diffusion method; settings: NCIM 2063, 24 h, read-out: DIZ; outline: as §1
Klebsiella pneumoniae [13] = experiment: Antibacterial activity against Klebsiella pneumoniae NCIM 2957 at 200 ug/disk after 24 hrs by agar disc-diffusion method; settings: NCIM 2957, 24 h, read-out: DIZ; outline: as §1
Bacillus subtilis [14] = experiment: Antibacterial activity against Bacillus subtilis NCIM 2063 at 100 ug/disk after 24 hrs by agar disc-diffusion method; settings: NCIM 2063, 24 h, read-out: DIZ; outline: as §1
Staphylococcus aureus [15] = experiment: Antibacterial activity against Staphylococcus aureus NCIM 5021 after 24 hrs by microdilution susceptibility method; settings: NCIM 5021, 24 h
Outline: (§2)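 This is a microdilution susceptibility test. Organism suspensions are inoculated into wells holding the dilution series, then incubated at 36 °C for 24 h (bacteria) or 48 h (fungi). MIC is the lowest concentration giving no turbidity, i.e. complete inhibition of visible growth.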

Fusarium solani [16] = experiment: Antifungal activity against Fusarium solani NCIM 1330 after 48 hrs by microdilution susceptibility method; settings: NCIM 1330, 48 h; outline: as §2
Curvularia lunata [17] = experiment: Antifungal activity against Curvularia lunata NCIM 716 after 48 hrs by microdilution susceptibility method; settings: NCIM 716, 48 h; outline: as §2

Compound: O=S(=O)(Cc1nnc(-c2ccccc2Cl)o1)c1ccccc1
- zone of inhibition at 100 µg/disc (Fusarium solani [1]): 16 mm
- zone of inhibition at 200 µg/disc (Proteus vulgaris [2]): 17 mm
- zone of inhibition at 200 µg/disc (Fusarium solani [3]): 20 mm
- zone of inhibition at 100 µg/disc (Proteus vulgaris [4]): 14 mm
- zone of inhibition at 200 µg/disc (Curvularia lunata [5]): 22 mm
- zone of inhibition at 200 µg/disc (Aspergillus niger [6]): 17 mm
- zone of inhibition at 200 µg/disc (Staphylococcus aureus [7]): 16 mm
- zone of inhibition at 100 µg/disc (Aspergillus niger [8]): 15 mm
- zone of inhibition at 100 µg/disc (Klebsiella pneumoniae [9]): 12 mm
- zone of inhibition at 100 µg/disc (Staphylococcus aureus [10]): 14 mm
- zone of inhibition at 100 µg/disc (Curvularia lunata [11]): 18 mm
- zone of inhibition at 200 µg/disc (Bacillus subtilis [12]): 17 mm
- zone of inhibition at 200 µg/disc (Klebsiella pneumoniae [13]): 15 mm
- zone of inhibition at 100 µg/disc (Bacillus subtilis [14]): 16 mm

Compound: O=S(=O)(Cc1ccccc1)Cc1nnc(-c2ccccc2Cl)o1
- zone of inhibition at 100 µg/disc (Fusarium solani [1]): 17 mm
- zone of inhibition at 200 µg/disc (Proteus vulgaris [2]): 17 mm
- MIC (Staphylococcus aureus [15]): 400 µg/mL (≈ 1150 µM)
- zone of inhibition at 200 µg/disc (Fusarium solani [3]): 19 mm
- zone of inhibition at 100 µg/disc (Proteus vulgaris [4]): 15 mm
- MIC (Fusarium solani [16]): 400 µg/mL (≈ 1150 µM)
- zone of inhibition at 200 µg/disc (Curvularia lunata [5]): 23 mm
- zone of inhibition at 200 µg/disc (Aspergillus niger [6]): 21 mm
- zone of inhibition at 200 µg/disc (Staphylococcus aureus [7]): 20 mm
- zone of inhibition at 100 µg/disc (Aspergillus niger [8]): 18 mm
- zone of inhibition at 100 µg/disc (Klebsiella pneumoniae [9]): 14 mm
- zone of inhibition at 100 µg/disc (Staphylococcus aureus [10]): 17 mm
- zone of inhibition at 100 µg/disc (Curvularia lunata [11]): 18 mm
- zone of inhibition at 200 µg/disc (Bacillus subtilis [12]): 18 mm
- zone of inhibition at 200 µg/disc (Klebsiella pneumoniae [13]): 16 mm
- zone of inhibition at 100 µg/disc (Bacillus subtilis [14]): 15 mm
- MIC (Curvularia lunata [17]): 400 µg/mL (≈ 1150 µM)

Compound: O=S(=O)(Cc1nnc(-c2ccccc2)o1)c1ccccc1
- zone of inhibition at 100 µg/disc (Fusarium solani [1]): 15 mm
- zone of inhibition at 200 µg/disc (Proteus vulgaris [2]): 17 mm
- zone of inhibition at 200 µg/disc (Fusarium solani [3]): 18 mm
- zone of inhibition at 100 µg/disc (Proteus vulgaris [4]): 14 mm
- zone of inhibition at 200 µg/disc (Curvularia lunata [5]): 19 mm
- zone of inhibition at 200 µg/disc (Aspergillus niger [6]): 17 mm
- zone of inhibition at 200 µg/disc (Staphylococcus aureus [7]): 15 mm
- zone of inhibition at 100 µg/disc (Aspergillus niger [8]): 14 mm
- zone of inhibition at 100 µg/disc (Klebsiella pneumoniae [9]): 16 mm
- zone of inhibition at 100 µg/disc (Staphylococcus aureus [10]): 12 mm
- zone of inhibition at 100 µg/disc (Curvularia lunata [11]): 15 mm
- zone of inhibition at 200 µg/disc (Bacillus subtilis [12]): 13 mm
- zone of inhibition at 200 µg/disc (Klebsiella pneumoniae [13]): 18 mm
- zone of inhibition at 100 µg/disc (Bacillus subtilis [14]): 11 mm

Continued, in another order:

- MIC (Staphylococcus aureus [15]): 400 µg/mL (≈ 1270 µM)
- MIC (Fusarium solani [16]): 400 µg/mL (≈ 1270 µM)
Compound: O=S(=O)(Cc1ccccc1)Cc1nnc(-c2ccccc2)o1
- zone of inhibition at 100 µg/disc (Fusarium solani [1]): 17 mm
- zone of inhibition at 200 µg/disc (Proteus vulgaris [2]): 15 mm
- zone of inhibition at 200 µg/disc (Fusarium solani [3]): 20 mm
- zone of inhibition at 100 µg/disc (Proteus vulgaris [4]): 12 mm
- zone of inhibition at 200 µg/disc (Curvularia lunata [5]): 22 mm
- zone of inhibition at 200 µg/disc (Aspergillus niger [6]): 17 mm
- zone of inhibition at 200 µg/disc (Staphylococcus aureus [7]): 18 mm
- zone of inhibition at 100 µg/disc (Aspergillus niger [8]): 16 mm
- zone of inhibition at 100 µg/disc (Klebsiella pneumoniae [9]): 15 mm
- zone of inhibition at 100 µg/disc (Staphylococcus aureus [10]): 16 mm
- zone of inhibition at 100 µg/disc (Curvularia lunata [11]): 18 mm
- zone of inhibition at 200 µg/disc (Bacillus subtilis [12]): 17 mm
- zone of inhibition at 200 µg/disc (Klebsiella pneumoniae [13]): 18 mm
- zone of inhibition at 100 µg/disc (Bacillus subtilis [14]): 14 mm

- MIC (Staphylococcus aureus [15]): 400 µg/mL (≈ 1150 µM)
- MIC (Fusarium solani [16]): 400 µg/mL (≈ 1150 µM)
- MIC (Curvularia lunata [17]): 400 µg/mL (≈ 1150 µM)
Compound: O=S(=O)(Cc1ccc(Cl)cc1)Cc1nnc(-c2ccccc2)o1
- zone of inhibition at 100 µg/disc (Fusarium solani [1]): 16 mm
- zone of inhibition at 200 µg/disc (Proteus vulgaris [2]): 17 mm
- zone of inhibition at 200 µg/disc (Fusarium solani [3]): 19 mm
- zone of inhibition at 100 µg/disc (Proteus vulgaris [4]): 15 mm
- zone of inhibition at 200 µg/disc (Curvularia lunata [5]): 22 mm
- zone of inhibition at 200 µg/disc (Aspergillus niger [6]): 21 mm
- zone of inhibition at 200 µg/disc (Staphylococcus aureus [7]): 20 mm
- zone of inhibition at 100 µg/disc (Aspergillus niger [8]): 17 mm
- zone of inhibition at 100 µg/disc (Klebsiella pneumoniae [9]): 16 mm
- zone of inhibition at 100 µg/disc (Staphylococcus aureus [10]): 18 mm
- zone of inhibition at 100 µg/disc (Curvularia lunata [11]): 19 mm
- zone of inhibition at 200 µg/disc (Bacillus subtilis [12]): 19 mm
- zone of inhibition at 200 µg/disc (Klebsiella pneumoniae [13]): 18 mm
- zone of inhibition at 100 µg/disc (Bacillus subtilis [14]): 18 mm

- MIC (Fusarium solani [16]): 400 µg/mL (≈ 1190 µM)
Compound: O=S(=O)(Cc1nnc(-c2ccccc2)o1)c1ccc(Cl)cc1
- zone of inhibition at 100 µg/disc (Fusarium solani [1]): 16 mm
- zone of inhibition at 200 µg/disc (Proteus vulgaris [2]): 15 mm
- zone of inhibition at 200 µg/disc (Fusarium solani [3]): 20 mm
- zone of inhibition at 100 µg/disc (Proteus vulgaris [4]): 12 mm
- zone of inhibition at 200 µg/disc (Curvularia lunata [5]): 17 mm
- zone of inhibition at 200 µg/disc (Aspergillus niger [6]): 19 mm
- zone of inhibition at 200 µg/disc (Staphylococcus aureus [7]): 18 mm
- zone of inhibition at 100 µg/disc (Aspergillus niger [8]): 16 mm
- zone of inhibition at 100 µg/disc (Klebsiella pneumoniae [9]): 14 mm
- zone of inhibition at 100 µg/disc (Staphylococcus aureus [10]): 15 mm
- zone of inhibition at 100 µg/disc (Curvularia lunata [11]): 15 mm
- zone of inhibition at 200 µg/disc (Bacillus subtilis [12]): 17 mm
- zone of inhibition at 200 µg/disc (Klebsiella pneumoniae [13]): 16 mm
- zone of inhibition at 100 µg/disc (Bacillus subtilis [14]): 15 mm
